Assay results: ChEMBL document CHEMBL4689842, “EUbOPEN Chemogenomics Library wave 1” (2021)

Tested on: HEK-293T
Assay: Multiplex assay against HEK293T;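 as to Population Tubulin-Different-Phenotype (%): share of the cells with healthy nuclei that show this phenotype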
Format: toxicity, cell-based
Conditions: human
Procedure, shortened: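 Imaging took place on a CQ1 microscope at 37°C and 5% CO2 once compound had been added to live cells stained at seeding with Hoechst33342, BioTracker Green Microtubule Cytoskeleton Dye, MitoTracker Red and Annexin V Alexa Fluor 680. CellPathfinder machine-learning gating classed cells as Hoechst high-intensity objects or normal cells, classed normal cells as having healthy, pyknosed or fragmented nuclei, and classed pyknosed cells as mitotic or apoptotic. Tubulin, mitochondrial-mass and membrane-permeability phenotypes are per cents of the healthy-nucleus cells.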

[1] = 12 h, 1 µM, compound concentration 1 uM, replicate 1
[2] = 12 h, 1 µM, compound concentration 1 uM, replicate 2
[3] = 12 h, 10 µM, compound concentration 10 uM, replicate 1
[4] = 12 h, 10 µM, compound concentration 10 uM, replicate 2
[5] = 24 h, 1 µM, compound concentration 1 uM, replicate 1
[6] = 24 h, 1 µM, compound concentration 1 uM, replicate 2
[7] = 24 h, 10 µM, compound concentration 10 uM, replicate 1
[8] = 24 h, 10 µM, compound concentration 10 uM, replicate 2
[9] = 48 h, 1 µM, compound concentration 1 uM, replicate 1
[10] = 48 h, 1 µM, compound concentration 1 uM, replicate 2
[11] = 48 h, 10 µM, compound concentration 10 uM, replicate 1
[12] = 48 h, 10 µM, compound concentration 10 uM, replicate 2

With O=c1cc(N2CCOCC2)oc2c(-c3cccc4c3sc3ccccc34)cccc12 the “Population Apoptotic (%)” value [1] was 46%, the “Population Fragmented Nuclei (%)” value [1] was 7% and the “Population Hoechst High Intensity Objects (%)” value [1] was 12%. For the same molecule, the “Population Membrane Permeable-Phenotype (%)” value [1] was 3%, the “Population Mitochondria Different-Phenotype (%)” value [1] was 92% and the “Population Mitotic Cells (%)” value [1] was 53%. For the same molecule, the “Population Normal (%)” value [1] was 87%, the “Population Pyknosed Nuclei (%)” value [1] was 52% and the “Population Tubulin-Different-Phenotype (%)” value [1] was 58%. The “Total Cell Count” value [1] was 283, the “Population Apoptotic (%)” value [2] was 14% and the “Population Fragmented Nuclei (%)” value [2] was 5%. The “Population Healthy Nuclei (%)” value [2] was 40%, the “Population Hoechst High Intensity Objects (%)” value [2] was 4% and the “Population Membrane Permeable-Phenotype (%)” value [2] was 1%. For the same molecule, the “Population Mitochondria Different-Phenotype (%)” value [2] was 20%, the “Population Mitotic Cells (%)” value [2] was 85% and the “Population Normal (%)” value [2] was 95%. The “Population Pyknosed Nuclei (%)” value [2] was 53%, the “Population Tubulin-Different-Phenotype (%)” value [2] was 19% and the “Total Cell Count” value [2] was 224. The “Population Apoptotic (%)” value [3] was 61%, the “Population Fragmented Nuclei (%)” value [3] was 16% and the “Population Healthy Nuclei (%)” value [3] was 14%. For the same molecule, the “Population Hoechst High Intensity Objects (%)” value [3] was 14%, the “Population Membrane Permeable-Phenotype (%)” value [3] was 8% and the “Population Mitochondria Different-Phenotype (%)” value [3] was 100%. The “Population Mitotic Cells (%)” value [3] was 38%, the “Population Normal (%)” value [3] was 85% and the “Population Pyknosed Nuclei (%)” value [3] was 68%. For the same molecule, the “Population Tubulin-Different-Phenotype (%)” value [3] was 91%, the “Total Cell Count” value [3] was 192 and the “Population Apoptotic (%)” value [4] was 49%. The “Population Fragmented Nuclei (%)” value [4] was 8%, the “Population Healthy Nuclei (%)” value [4] was 7% and the “Population Hoechst High Intensity Objects (%)” value [4] was 6%. For the same molecule, the “Population Mitochondria Different-Phenotype (%)” value [4] was 91%, the “Population Mitotic Cells (%)” value [4] was 50% and the “Population Normal (%)” value [4] was 93%. For the same molecule, the “Population Pyknosed Nuclei (%)” value [4] was 83%, the “Population Tubulin-Different-Phenotype (%)” value [4] was 83% and the “Total Cell Count” value [4] was 172. The “Population Apoptotic (%)” value [5] was 53%, the “Population Fragmented Nuclei (%)” value [5] was 9% and the “Population Healthy Nuclei (%)” value [5] was 44%. The “Population Hoechst High Intensity Objects (%)” value [5] was 12%, the “Population Membrane Permeable-Phenotype (%)” value [5] was 2% and the “Population Mitochondria Different-Phenotype (%)” value [5] was 77%. For the same molecule, the “Population Mitotic Cells (%)” value [5] was 46%, the “Population Normal (%)” value [5] was 87% and the “Population Pyknosed Nuclei (%)” value [5] was 46%. For the same molecule, the “Population Tubulin-Different-Phenotype (%)” value [5] was 40%, the “Total Cell Count” value [5] was 310 and the “Population Apoptotic (%)” value [6] was 16%. For the same molecule, the “Population Fragmented Nuclei (%)” value [6] was 3%, the “Population Healthy Nuclei (%)” value [6] was 60% and the “Population Hoechst High Intensity Objects (%)” value [6] was 4%. For the same molecule, the “Population Membrane Permeable-Phenotype (%)” value [6] was 3%, the “Population Mitochondria Different-Phenotype (%)” value [6] was 22% and the “Population Mitotic Cells (%)” value [6] was 83%. The “Population Normal (%)” value [6] was 95%, the “Population Pyknosed Nuclei (%)” value [6] was 36% and the “Population Tubulin-Different-Phenotype (%)” value [6] was 38%. The “Total Cell Count” value [6] was 272, the “Population Apoptotic (%)” value [7] was 61% and the “Population Fragmented Nuclei (%)” value [7] was 15%. The “Population Healthy Nuclei (%)” value [7] was 12%, the “Population Hoechst High Intensity Objects (%)” value [7] was 16% and the “Population Membrane Permeable-Phenotype (%)” value [7] was 0%. The “Population Mitochondria Different-Phenotype (%)” value [7] was 100%, the “Population Mitotic Cells (%)” value [7] was 38% and the “Population Normal (%)” value [7] was 83%. The “Population Pyknosed Nuclei (%)” value [7] was 71%, the “Population Tubulin-Different-Phenotype (%)” value [7] was 100% and the “Total Cell Count” value [7] was 206. For the same molecule, the “Population Apoptotic (%)” value [8] was 60%, the “Population Fragmented Nuclei (%)” value [8] was 7% and the “Population Healthy Nuclei (%)” value [8] was 22%. The “Population Hoechst High Intensity Objects (%)” value [8] was 2%, the “Population Mitotic Cells (%)” value [8] was 39% and the “Population Normal (%)” value [8] was 97%. The “Population Pyknosed Nuclei (%)” value [8] was 69%, the “Total Cell Count” value [8] was 186 and the “Population Apoptotic (%)” value [9] was 30%. The “Population Fragmented Nuclei (%)” value [9] was 17%, the “Population Healthy Nuclei (%)” value [9] was 42% and the “Population Hoechst High Intensity Objects (%)” value [9] was 9%. The “Population Membrane Permeable-Phenotype (%)” value [9] was 2%, the “Population Mitochondria Different-Phenotype (%)” value [9] was 44% and the “Population Mitotic Cells (%)” value [9] was 70%. The “Population Normal (%)” value [9] was 90%, the “Population Pyknosed Nuclei (%)” value [9] was 40% and the “Population Tubulin-Different-Phenotype (%)” value [9] was 45%. For the same molecule, the “Total Cell Count” value [9] was 384, the “Population Apoptotic (%)” value [10] was 14% and the “Population Fragmented Nuclei (%)” value [10] was 7%. The “Population Healthy Nuclei (%)” value [10] was 77%, the “Population Hoechst High Intensity Objects (%)” value [10] was 3% and the “Population Membrane Permeable-Phenotype (%)” value [10] was 3%. The “Population Mitochondria Different-Phenotype (%)” value [10] was 6%, the “Population Mitotic Cells (%)” value [10] was 85% and the “Population Normal (%)” value [10] was 96%. For the same molecule, the “Population Pyknosed Nuclei (%)” value [10] was 15%, the “Population Tubulin-Different-Phenotype (%)” value [10] was 26% and the “Total Cell Count” value [10] was 477. The “Population Apoptotic (%)” value [11] was 68%, the “Population Fragmented Nuclei (%)” value [11] was 24% and the “Population Healthy Nuclei (%)” value [11] was 20%. For the same molecule, the “Population Hoechst High Intensity Objects (%)” value [11] was 17%, the “Population Membrane Permeable-Phenotype (%)” value [11] was 0% and the “Population Mitochondria Different-Phenotype (%)” value [11] was 100%. The “Population Mitotic Cells (%)” value [11] was 31%, the “Population Normal (%)” value [11] was 82% and the “Population Pyknosed Nuclei (%)” value [11] was 55%. The “Population Tubulin-Different-Phenotype (%)” value [11] was 93%, the “Total Cell Count” value [11] was 186 and the “Population Apoptotic (%)” value [12] was 61%. The “Population Fragmented Nuclei (%)” value [12] was 8%, the “Population Healthy Nuclei (%)” value [12] was 29% and the “Population Hoechst High Intensity Objects (%)” value [12] was 8%. For the same molecule, the “Population Mitochondria Different-Phenotype (%)” value [12] was 94%, the “Population Mitotic Cells (%)” value [12] was 38% and the “Population Normal (%)” value [12] was 91%. For the same molecule, the “Population Pyknosed Nuclei (%)” value [12] was 62%, the “Population Tubulin-Different-Phenotype (%)” value [12] was 96% and the “Total Cell Count” value [12] was 185.
For O=c1[nH]c2ccccc2n1C1CCN(Cc2ccc(-c3[nH]c4cc5ncnc5cc4nc3-c3ccccc3)cc2)CC1, the “Population Apoptotic (%)” value [1] was 16%, the “Population Fragmented Nuclei (%)” value [1] was 13% and the “Population Healthy Nuclei (%)” value [1] was 69%. The “Population Hoechst High Intensity Objects (%)” value [1] was 7%, the “Population Membrane Permeable-Phenotype (%)” value [1] was 7% and the “Population Mitochondria Different-Phenotype (%)” value [1] was 3%. For the same molecule, the “Population Mitotic Cells (%)” value [1] was 83%, the “Population Normal (%)” value [1] was 92% and the “Population Pyknosed Nuclei (%)” value [1] was 16%. The “Population Tubulin-Different-Phenotype (%)” value [1] was 6%, the “Total Cell Count” value [1] was 646 and the “Population Apoptotic (%)” value [2] was 10%. The “Population Fragmented Nuclei (%)” value [2] was 5%, the “Population Healthy Nuclei (%)” value [2] was 89% and the “Population Hoechst High Intensity Objects (%)” value [2] was 2%. The “Population Membrane Permeable-Phenotype (%)” value [2] was 5%, the “Population Mitochondria Different-Phenotype (%)” value [2] was 23% and the “Population Mitotic Cells (%)” value [2] was 90%. For the same molecule, the “Population Normal (%)” value [2] was 97%, the “Population Pyknosed Nuclei (%)” value [2] was 5% and the “Population Tubulin-Different-Phenotype (%)” value [2] was 43%. For the same molecule, the “Total Cell Count” value [2] was 1621, the “Population Apoptotic (%)” value [3] was 38% and the “Population Fragmented Nuclei (%)” value [3] was 10%. For the same molecule, the “Population Healthy Nuclei (%)” value [3] was 50%, the “Population Hoechst High Intensity Objects (%)” value [3] was 20% and the “Population Membrane Permeable-Phenotype (%)” value [3] was 22%. The “Population Mitochondria Different-Phenotype (%)” value [3] was 40%, the “Population Mitotic Cells (%)” value [3] was 61% and the “Population Normal (%)” value [3] was 79%. The “Population Pyknosed Nuclei (%)” value [3] was 39%, the “Population Tubulin-Different-Phenotype (%)” value [3] was 91% and the “Total Cell Count” value [3] was 661. For the same molecule, the “Population Apoptotic (%)” value [4] was 24%, the “Population Fragmented Nuclei (%)” value [4] was 2% and the “Population Healthy Nuclei (%)” value [4] was 71%. For the same molecule, the “Population Hoechst High Intensity Objects (%)” value [4] was 13%, the “Population Membrane Permeable-Phenotype (%)” value [4] was 13% and the “Population Mitochondria Different-Phenotype (%)” value [4] was 51%. For the same molecule, the “Population Mitotic Cells (%)” value [4] was 75%, the “Population Normal (%)” value [4] was 86% and the “Population Pyknosed Nuclei (%)” value [4] was 25%. For the same molecule, the “Population Tubulin-Different-Phenotype (%)” value [4] was 86%, the “Total Cell Count” value [4] was 974 and the “Population Apoptotic (%)” value [5] was 11%. For the same molecule, the “Population Fragmented Nuclei (%)” value [5] was 14%, the “Population Hoechst High Intensity Objects (%)” value [5] was 6% and the “Population Membrane Permeable-Phenotype (%)” value [5] was 17%. For the same molecule, the “Population Mitochondria Different-Phenotype (%)” value [5] was 3%, the “Population Mitotic Cells (%)” value [5] was 88% and the “Population Normal (%)” value [5] was 93%. The “Population Pyknosed Nuclei (%)” value [5] was 5%, the “Population Tubulin-Different-Phenotype (%)” value [5] was 14% and the “Total Cell Count” value [5] was 776. For the same molecule, the “Population Apoptotic (%)” value [6] was 7%, the “Population Fragmented Nuclei (%)” value [6] was 17% and the “Population Healthy Nuclei (%)” value [6] was 79%. The “Population Hoechst High Intensity Objects (%)” value [6] was 4%, the “Population Membrane Permeable-Phenotype (%)” value [6] was 14% and the “Population Mitochondria Different-Phenotype (%)” value [6] was 6%. The “Population Mitotic Cells (%)” value [6] was 92%, the “Population Normal (%)” value [6] was 95% and the “Population Pyknosed Nuclei (%)” value [6] was 3%. The “Population Tubulin-Different-Phenotype (%)” value [6] was 52%, the “Total Cell Count” value [6] was 2517 and the “Population Apoptotic (%)” value [7] was 54%. The “Population Fragmented Nuclei (%)” value [7] was 12%, the “Population Healthy Nuclei (%)” value [7] was 56% and the “Population Hoechst High Intensity Objects (%)” value [7] was 31%. For the same molecule, the “Population Membrane Permeable-Phenotype (%)” value [7] was 9%, the “Population Mitochondria Different-Phenotype (%)” value [7] was 70% and the “Population Mitotic Cells (%)” value [7] was 45%. The “Population Normal (%)” value [7] was 68%, the “Population Pyknosed Nuclei (%)” value [7] was 31% and the “Population Tubulin-Different-Phenotype (%)” value [7] was 83%. The “Total Cell Count” value [7] was 612, the “Population Apoptotic (%)” value [8] was 28% and the “Population Fragmented Nuclei (%)” value [8] was 2%. The “Population Healthy Nuclei (%)” value [8] was 71%, the “Population Hoechst High Intensity Objects (%)” value [8] was 23% and the “Population Membrane Permeable-Phenotype (%)” value [8] was 6%. The “Population Mitochondria Different-Phenotype (%)” value [8] was 67%, the “Population Mitotic Cells (%)” value [8] was 71% and the “Population Normal (%)” value [8] was 76%. The “Population Pyknosed Nuclei (%)” value [8] was 26%, the “Population Tubulin-Different-Phenotype (%)” value [8] was 72% and the “Total Cell Count” value [8] was 883.
